pKi: −log10 of the molar value.
Experiments:
Cathepsin D = Cathepsin D (Homo sapiens, UniProt P07339); experiment: Compound was tested for the inhibitory activity against human liver cathepsin D
Method in brief: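 Human liver cathepsin D, 0.7 nM final, in 0.1 M formic acid buffer pH 3.7. […] Fluorescence (ex 336/em 490 nm) followed over time. Ki obtained by nonlinear fit to the Williams–Morrison tight-binding equation.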

Plasmepsin II = Plasmepsin II (Plasmodium falciparum, UniProt P46925); experiment: Inhibitory activity against plasmepsin-2
Method in brief: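 Activated Plm II proenzyme, 0.6–0.7 nM final, in 0.1 M sodium acetate pH 5.0 with 10% glycerin and 0.01% Tween-20. Inhibitor in DMSO, preincubated 4.5 min at 25 °C, then DABCYL/EDANS fluorogenic peptide substrate added (Km 0.75 μM). Fluorescence (ex 336/em 490 nm) followed over time. Five to six inhibitor concentrations, duplicate or triplicate. Ki by Williams–Morrison nonlinear fit.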

Sequence of Cathepsin D (P07339 65-162 limits assumed): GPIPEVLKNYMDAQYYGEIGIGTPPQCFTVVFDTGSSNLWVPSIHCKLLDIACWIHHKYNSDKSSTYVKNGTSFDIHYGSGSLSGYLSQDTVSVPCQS
Sequence of Cathepsin D (P07339 169-412 limits assumed): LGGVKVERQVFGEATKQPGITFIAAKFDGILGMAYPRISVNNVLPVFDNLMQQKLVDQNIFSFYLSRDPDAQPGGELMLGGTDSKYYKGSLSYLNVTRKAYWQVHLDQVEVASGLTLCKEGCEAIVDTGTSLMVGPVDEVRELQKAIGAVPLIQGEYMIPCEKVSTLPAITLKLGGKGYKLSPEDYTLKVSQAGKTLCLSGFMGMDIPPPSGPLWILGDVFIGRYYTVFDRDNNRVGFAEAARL
Sequence of Plasmepsin II (P46925 whole entry): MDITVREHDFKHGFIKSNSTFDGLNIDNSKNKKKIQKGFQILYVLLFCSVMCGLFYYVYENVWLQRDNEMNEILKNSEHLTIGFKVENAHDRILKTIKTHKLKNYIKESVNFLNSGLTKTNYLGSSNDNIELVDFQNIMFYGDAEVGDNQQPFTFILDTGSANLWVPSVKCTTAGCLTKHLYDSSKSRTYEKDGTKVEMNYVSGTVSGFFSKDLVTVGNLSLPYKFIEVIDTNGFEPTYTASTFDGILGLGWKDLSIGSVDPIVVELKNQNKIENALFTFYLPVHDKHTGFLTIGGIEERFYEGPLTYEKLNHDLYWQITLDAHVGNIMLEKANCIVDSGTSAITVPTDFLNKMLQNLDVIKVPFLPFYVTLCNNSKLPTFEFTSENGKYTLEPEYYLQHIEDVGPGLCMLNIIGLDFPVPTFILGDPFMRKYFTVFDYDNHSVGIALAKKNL

Structure (SMILES) | pKi (Cathepsin D) | pKi (Plasmepsin II)
COc1ccc(CCN(C[C@H](O)[C@H](Cc2ccccc2)NC(=O)COc2cccc(Cl)c2)C(=O)C2CCNCC2)cc1 | 7.20 | 8.37
CN1CCC(C(=O)N(CCc2ccc3c(c2)OCO3)C[C@H](O)[C@H](Cc2ccccc2)NC(=O)COc2cccc(Cl)c2)CC1 | 8.24 | 8.70
CC(=O)N1CCC(C(=O)N(CCc2ccc3c(c2)OCO3)C[C@H](O)[C@H](Cc2ccccc2)NC(=O)CNc2cccc(Cl)c2)CC1 | 8.89 | 8.52
COc1ccc(CCN(C[C@H](O)[C@H](Cc2ccccc2)NC(=O)COc2cccc(Cl)c2)C(=O)C2CCN(C)CC2)cc1 | 8.01 | 8.70
CC(=O)N1CCC(C(=O)N(CCc2ccc3c(c2)OCO3)C[C@H](O)[C@H](Cc2ccccc2)NC(=O)COc2cccc(Cl)c2)CC1 | 8.72 | 8.40
COc1ccc(CCN(C[C@H](O)[C@H](Cc2ccccc2)NC(=O)c2cc(OC)c(OCc3ccccc3)c(OC)c2)C(=O)C2CCN(C)CC2)cc1 | 7.24 | 8.39
COc1ccc(CCN(C[C@H](O)[C@H](Cc2ccccc2)NC(=O)c2cc(OC)c(OCc3ccccc3)c(OC)c2)C(=O)C2CCNCC2)cc1 | 7.15 | 8.05
O=C(COc1cccc(Cl)c1)N[C@@H](Cc1ccccc1)[C@@H](O)CN(CCc1ccc2c(c1)OCO2)C(=O)CCN1C(=O)c2ccccc2C1=O |  | 6.66
Cc1ccc(C)c(OCC(=O)N[C@@H](Cc2ccccc2)[C@@H](O)CN(CCc2ccc3c(c2)OCO3)C(=O)CCN2C(=O)c3ccccc3C2=O)c1 |  | 6.52
COc1cc(C(=O)N[C@@H](Cc2ccccc2)[C@@H](O)CN(CCc2ccc3c(c2)OCO3)C(=O)C2CCN(C(C)=O)CC2)cc(OC)c1OCc1ccccc1 | 8.37 | 8.32
COc1cc(C(=O)N[C@@H](Cc2ccccc2)[C@@H](O)CN(CCc2ccc3c(c2)OCO3)C(=O)CCN2C(=O)c3ccccc3C2=O)cc(OC)c1OCc1ccccc1 |  | 7.00
